Converted amounts (≈) assume the structure as drawn. The source made the active and inactive calls. The rule behind the calls is not given here.
Key:
Schistosoma mansoni [1] = assay: Antischistosomal activity against adult Schistosoma mansoni assessed as morphological changes at 10 ug/ml after 120 hrs; assay type: functional, organism-based
Procedure, shortened: (§1)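 Adult worms were recovered from infected mice by portal perfusion with warm DMEM containing 2 mM L-glutamine, penicillin/streptomycin, 20 mM Hepes and heparin. Host red cells were removed and the worms moved to DMEM with 10% FCS, glutamine and antibiotics. Compounds were added from 10 mg/mL DMSO stocks. At 120 h, motility disturbances and morphological changes were scored.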

Schistosoma mansoni [2] = assay: Antischistosomal activity in juvenile Schistosoma mansoni infected in mouse assessed as female worm reduction at 400 mg/kg, po after 28 days; assay type: functional; set-up: scale not given: the % may be the effect or the level left
Procedure, shortened: (§2)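 Mice were infected with about 80 cercariae on day 0. A single oral dose was given, dissolved or suspended in 3% ethanol/7% Tween 80 vehicle: groups of three mice on day 21 (juvenile) and groups of five on day 49 (adult). Mice were killed by CO₂ 28 days after treatment and dissected for total and female worm counts versus vehicle controls. Medians were compared by Kruskal–Wallis test.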

Schistosoma mansoni [3] = assay: Antischistosomal activity against adult Schistosoma mansoni assessed as motility reduction at 10 ug/ml after 120 hrs; assay type: functional; set-up: scale not given: the % may be the effect or the level left; procedure, shortened: as §1
Schistosoma mansoni [4] = assay: Antischistosomal activity in adult Schistosoma mansoni infected in mouse assessed as total worm reduction at 400 mg/kg, po after 28 days; assay type: functional; set-up: scale not given: the % may be the effect or the level left; procedure, shortened: as §2
Schistosoma mansoni [5] = assay: Antischistosomal activity in adult Schistosoma mansoni infected in mouse assessed as female worm reduction at 400 mg/kg, po after 28 days; assay type: functional; set-up: scale not given: the % may be the effect or the level left; procedure, shortened: as §2
Schistosoma mansoni [6] = assay: Antischistosomal activity in juvenile Schistosoma mansoni infected in mouse assessed as total worm reduction at 400 mg/kg, po after 28 days; assay type: functional; set-up: scale not given: the % may be the effect or the level left; procedure, shortened: as §2
Liver microsomes = assay: Metabolic stability in human liver microsomes at 1 uM after 120 mins by LC-MS/MS; assay type: ADME, Microsome; details: 2 h
Procedure, shortened: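 Compound at 1 µM was incubated at 37 °C with 0.5 mg/mL microsomes. Reactions were started with an NADPH-regenerating system and stopped with ice-cold MeOH. Loss of parent compound over 120 min was followed by LC–MS/MS.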

Schistosoma mansoni [7] = assay: Antischistosomal activity against adult Schistosoma mansoni; assay type: functional, organism-based
Schistosoma mansoni [8] = assay: Antischistosomal activity in juvenile Schistosoma mansoni infected in mouse assessed as female worm reduction at 200 mg/kg, po after 28 days; assay type: functional; set-up: scale not given: the % may be the effect or the level left
Procedure, shortened: (§3)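 Mice infected with ca. 80 S. mansoni cercariae on day 0; single oral dose given on day 21 post-infection (juvenile stage) in 3% ethanol/7% Tween 80 vehicle, groups of three mice. Sacrificed by CO₂ 28 days post-treatment and dissected; total and female worm reduction rates versus vehicle controls, Kruskal–Wallis test comparing medians.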

Schistosoma mansoni [9] = assay: Antischistosomal activity in juvenile Schistosoma mansoni infected in mouse assessed as total worm reduction at 200 mg/kg, po after 28 days; assay type: functional; set-up: scale not given: the % may be the effect or the level left; procedure, shortened: as §3

Structure (SMILES) | Activity (Schistosoma mansoni [1]) | Activity (Schistosoma mansoni [2]) | Activity (Schistosoma mansoni [3]) | Activity (Schistosoma mansoni [4]) | Activity (Schistosoma mansoni [5]) | Activity (Schistosoma mansoni [6]) | Stability (Liver microsomes) | IC50 (Schistosoma mansoni [7]) | Activity (Schistosoma mansoni [8]) | Activity (Schistosoma mansoni [9])
O=C(N1CCCCC1)N1CC(=O)N2CCc3ccccc3C2C1 (stereo not drawn) | Active | 34% | 38% | 1% | 9% | 27% |  |  |  | 
O=C(C1CCC(F)(F)CC1)N1CC(=O)N2CCc3ccccc3C2C1 (stereo not drawn) | Active | 44% | 25% | 40% | 39% | 38% | Stable |  |  | 
O=C(N1CCOCC1)N1CC(=O)N2CCc3ccccc3C2C1 (stereo not drawn) | inactive | 22% | 0% | 0% | 0% | 14% |  |  |  | 
O=C1CN(C(=O)[C@H]2CC[C@]3(CC2)OO[C@]2(O3)C3CC4CC(C3)CC2C4)CC2c3ccccc3CCN12 (stereo partly drawn) | inactive | 0% | 0% | 0% | 0% | 0% |  |  |  | 
O=C(C1CCCCC1)N1CC(=O)N2CCc3ccccc3C2C1 (stereo not drawn) [PRAZIQUANTEL] | Active | 18% | 100% | 96% | 98% | 7% |  | 0.37 µg/mL (≈ 1.18 µM) |  | 
O=C1CCC(C(=O)N2CC(=O)N3CCc4ccccc4C3C2)CC1 (racemic) | Active | 41% | 0% | 79% | 81% | 25% |  |  |  | 
O=C1CN(C(=O)[C@H]2CC[C@]3(CC2)OO[C@]2(O3)C3CC4CC(C3)CC2C4)CCN1 | inactive |  | 0% | 1% | 13% |  |  |  | 85% | 85%
O=C(N1CCNCC1)N1CC(=O)N2CCc3ccccc3C2C1 (stereo not drawn) | inactive | 23% | 0% | 0% | 0% | 25% |  |  |  | 
O=C(N1CCC(F)(F)CC1)N1CC(=O)N2CCc3ccccc3C2C1 (stereo not drawn) | inactive | 38% | 0% | 12% | 0% | 38% | Stable |  |  | 
O=C1CN(C(=O)C23CC4CC(CC(C4)C2)C3)CC2c3ccccc3CCN12 (stereo not drawn) | inactive | 56% | 0% | 0% | 0% | 42% |  |  |  | 

Reference: ChEMBL document CHEMBL1156158, “Praziquantel analogs with activity against juvenile Schistosoma mansoni” (Bioorg Med Chem Lett, 2010)
